# Legend:
# [1] = test system: Canis familiaris; assay: Effect that produces a 50% increase in myocardial contractile force (CF) above control in anesthetized open-chest dogs at 8.75 mg/kg intravenous dose; format: functional; details: Canis lupus familiaris, Myocardium
# Procedure, shortened: (§1)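 Anesthetized (pentobarbital 45 mg/kg i.p.), artificially respired mongrel dogs with right thoracotomy. Contractile force was read by a strain gauge on the right ventricle. Compound was given in 10% DMF in saline, or as the HCl salt in saline, by femoral vein infusion in 3–4 stepwise increasing doses, each over 5 min. ED50 (mg/kg iv) is the dose giving a 50% CF rise over control, taken from 3–4 point dose–response curves by graphic estimation (n = 1, 2 dogs) or linear regression (n ≥ 3).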
# [2] = test system: Canis familiaris; assay: Effect on arterial blood pressure (MAP) in anesthetized open-chest dogs at 8.75 mg/kg intravenous dose; format: functional, Canis lupus familiaris
# Procedure, shortened: (§2)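 Pentobarbital-anesthetized (45 mg/kg i.p.), ventilated mongrel dogs, open chest. MAP came from a femoral artery cannula, HR from a cardiotachometer triggered by the pressure pulse, and CF from a right-ventricle strain gauge. Compound in 10% DMF/saline or as the HCl salt in saline was infused iv in 3–4 stepwise rising doses, each over 5 min. Responses are % change from predrug control at the maximum dose given.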
# [3] = test system: Canis familiaris; assay: Effect on myocardial contractile force (CF) in anesthetized open-chest dogs at 8.75 mg/kg intravenous dose; format: functional, Canis lupus familiaris, Myocardium; procedure, shortened: as §2
# [4] = target: Phosphodiesterase 3 (Canis familiaris); assay: Inhibitory activity against canine cardiac fraction III cyclic AMP phosphodiesterase (PDE III)
# [5] = test system: Canis familiaris; assay: Effect on heart rate (HR) in anesthetized open-chest dogs at 8.75 mg/kg intravenous dose; format: functional, Canis lupus familiaris; procedure, shortened: as §2
# [6] = test system: Canis familiaris; assay: Effect on heart rate (HR) in anesthetized open-chest dogs at 0.875 mg/kg intravenous dose; format: functional, Canis lupus familiaris; procedure, shortened: as §2
# [7] = test system: Canis familiaris; assay: 50% increase in myocardial contractile force (CF) above control in anesthetized open-chest dogs at 0.875 mg/kg intravenous dose; format: functional; details: Canis lupus familiaris, Myocardium; procedure, shortened: as §1
# [8] = test system: Canis familiaris; assay: Effect on myocardial contractile force (CF) in anesthetized open-chest dogs at 0.875 mg/kg intravenous dose; format: functional, Canis lupus familiaris, Myocardium; procedure, shortened: as §2
# [9] = test system: Canis familiaris; assay: Effect on arterial blood pressure (MAP) in anesthetized open-chest dogs at 0.875 mg/kg intravenous dose; format: functional, Canis lupus familiaris; procedure, shortened: as §2
# [10] = test system: Canis familiaris; assay: Effect on myocardial contractile force (CF) in anesthetized open-chest dogs at 1.875 mg/kg intravenous dose; format: functional, Canis lupus familiaris, Myocardium; procedure, shortened: as §2
# [11] = test system: Canis familiaris; assay: Effect on heart rate (HR) in anesthetized open-chest dogs at 1.875 mg/kg intravenous dose; format: functional, Canis lupus familiaris; procedure, shortened: as §2
# [12] = test system: Canis familiaris; assay: Effect on arterial blood pressure (MAP) in anesthetized open-chest dogs at 1.875 mg/kg intravenous dose; format: functional, Canis lupus familiaris; procedure, shortened: as §2
# [13] = test system: Canis familiaris; assay: 50% increase in myocardial contractile force (CF) above control in anesthetized open-chest dogs at 1.875 mg/kg intravenous dose; format: functional; details: Canis lupus familiaris, Myocardium; procedure, shortened: as §1
# [14] = test system: Canis familiaris; assay: 50% increase in myocardial contractile force (CF) above control in anesthetized open-chest dogs at 3.75 mg/kg intravenous dose; format: functional; details: Canis lupus familiaris, Myocardium; procedure, shortened: as §1
# [15] = test system: Canis familiaris; assay: Effect on arterial blood pressure (MAP) in anesthetized open-chest dogs at 3.75 mg/kg intravenous dose; format: functional, Canis lupus familiaris; procedure, shortened: as §2
# [16] = test system: Canis familiaris; assay: Effect on myocardial contractile force (CF) in anesthetized open-chest dogs at 3.75 mg/kg intravenous dose; format: functional, Canis lupus familiaris, Myocardium; procedure, shortened: as §2
# [17] = test system: Canis familiaris; assay: Effect on heart rate (HR) in anesthetized open-chest dogs at 3.75 mg/kg intravenous dose; format: functional, Canis lupus familiaris; procedure, shortened: as §2
# [18] = target: Phosphodiesterase 3 (Canis familiaris); assay: Inhibition of canine cardiac fraction III cAMP phosphodiesterase (PDE 3) at 0.875 mg/kg intravenous dose
# [19] = target: Phosphodiesterase 3 (Canis familiaris); assay: Inhibition of canine cardiac fraction III cAMP phosphodiesterase (PDE 3) at 1.875 mg/kg intravenous dose
SMILES,IC50 [4] [µM],ED50 [1] [mg/kg],Change [2] [%],Change [3] [%],Change [5] [%],Change [10] [%],Change [11] [%],Change [12] [%],ED50 [13] [mg/kg],further results
Cc1nc(O)nc2ccc(N3CCOCC3)cc12,,,,,,,,,,Change [6]: 13%; ED50 [7]: 0.7 mg/kg; Change [8]: 59%; Change [9]: -10%
COc1ccc2c(c(C)nc(=O)n2C)c1OC,,,,,,31,5,6,> 1.87,
Cc1nc(O)nc2ccc(N(C)C)cc12,38,1.2,-23,90,23,,,,,
Cc1nc(O)nc2ccc(N3CCCCC3)cc12,,,,,,,,,,ED50 [14]: 1.13 mg/kg; Change [15]: -21%; Change [16]: 116%; Change [17]: 35%
COc1ccc(OC)c2c(C)nc(O)nc12,129,,-6,54,13,,,,,
COc1cc2c(C)nc(O)nc2c(OC)c1OC,,,,,,10,3,-4,> 1.87,
Cc1nc(O)nc2ccc(Cl)cc12,,1.8,-21,85,33,,,,,
CCc1nc(O)nc2cc(OC)c(OC)cc12,,3.4,-28,82,13,,,,,
Nc1cc(-c2ccncc2)c[nH]c1=O [INAMRINONE],,,,,,134,12,-10,0.38,
COc1ccc2nc(O)nc(C)c2c1,,,,,,,,,,ED50 [14]: 1.32 mg/kg; Change [15]: -10%; Change [16]: 111%; Change [17]: 18%
Cc1nc(O)nc2ccc3c(c12)OCO3,,,,,,71,13,-14,0.69,
COc1ccc2[nH]c(=O)nc(C)c2c1OC [BEMARINONE],,,,,,,,,,Change [6]: 20%; ED50 [7]: 0.23 mg/kg; IC50 [18]: 17 µM; Change [8]: 114%; Change [9]: -16%
COc1cc2nc(O)nc(C)c2c(OC)c1OC,,,,,,11,0,-9,> 1.87,
Cc1nc(O)nc2ccc(N3CCN(C)CC3)cc12,,,,,,10,6,0,> 1.87,IC50 [19]: 300 µM
Br.Cc1nc(O)nc2ccc(O)c(O)c12,18,> 8.75,8,39,0,,,,,
Cc1nc(O)nc2ccccc12,138,3.45,-8,93,16,,,,,
CCc1nc(O)nc2ccc(OC)c(OC)c12,,,,,,112,20,9,0.51,IC50 [19]: 18 µM
COc1cc2nc(O)nc(Cc3ccccc3)c2cc1OC,,,,,,33,3,30,> 1.87,IC50 [19]: 13 µM
COc1ccc2nc(O)ncc2c1OC,,,,,,101,10,-9,1.64,
Cc1nc(O)nc2cc3c(cc12)OCO3,,5.65,1,66,10,,,,,
Cc1nc(O)nc2cc(Cl)c(Cl)cc12,,> 8.75,1,10,2,,,,,

# More lines, main results first:
IC50 [4] [µM],SMILES,ED50 [1] [mg/kg],Change [2] [%],Change [3] [%],Change [5] [%],Change [10] [%],Change [11] [%],Change [12] [%],ED50 [13] [mg/kg],further results
100,COc1cc2nc(O)nc(C(F)(F)F)c2cc1OC,> 8.75,-15,23,0,,,,,
190,COc1cc(OC)c2nc(O)nc(C)c2c1,7.45,-6,60,13,,,,,
22,COc1cc2nc(O)nc(C3CCCC3)c2cc1OC,> 8.75,-19,71,11,,,,,
43,COc1cc2nc(O)nc(C(C)C)c2cc1OC,1.39,-27,112,21,,,,,
100,COc1cc2nc(O)nc(C)c2cc1OC,2.42,-35,90,19,,,,,
14,COc1cc2nc(O)nc(-c3ccccc3)c2cc1OC,4.1,-25,106,7,,,,,
25,COc1cc(OC)c2c(C)nc(O)nc2c1,2.08,-40,97,25,,,,,
